The values below come from ChEMBL document CHEMBL1136701, “Design, synthesis and biological activity of beta-carboline-based type-5 phosphodiesterase inhibitors” (Bioorg Med Chem Lett, 2003).

For test [1], the target named is Dual 3',5'-cyclic-AMP and -GMP phosphodiesterase 11A (Homo sapiens, UniProt Q9HCR9). Description: Inhibitory activity against phosphodiesterase 11 (PDE11) obtained from recombinant Sf9 expression. Summed up:
(§1)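 Scintillation proximity assay: fixed enzyme amount with varying inhibitor concentrations; substrate cGMP (3:1 unlabelled to [³H]-labelled) at about 1/3 Km, so that IC50 ≈ Ki. Buffer 20 mM Tris–HCl pH 7.4, 5 mM MgCl2, BSA. Reactions started with enzyme, run 30–60 min at 30 °C, stopped with yttrium silicate SPA beads. Counts converted to % of uninhibited control; IC50 from curve fit.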

Test [2] has as its target T1, cGMP-specific 3',5'-cyclic phosphodiesterase (Homo sapiens, UniProt O76074). Description: Inhibitory activity against phosphodiesterase 5 (PDE5) obtained from human corpus cavernosum tissue. An outline of the steps: as §1
The nature of test [3]: Relative inhibitoin of PDE11 and PDE5.
In the next test the target is Phosphodiesterase 6. Description: Inhibitory activity against phosphodiesterase 6 (PDE6) obtained from canine or bovine retina. Type of test: protein assay. An outline of the steps: as §1
Test [4] in a line: Relative inhibition of PDE11 and PDE5.
The target of test [5] is T1, cGMP-specific 3',5'-cyclic phosphodiesterase. The test can be described thus: Selectivity ratio of the compound against PDE6 to that of PED5.

Each structure is given as a SMILES string.

Sequence of Dual 3',5'-cyclic-AMP and -GMP phosphodiesterase 11A (Q9HCR9 whole entry): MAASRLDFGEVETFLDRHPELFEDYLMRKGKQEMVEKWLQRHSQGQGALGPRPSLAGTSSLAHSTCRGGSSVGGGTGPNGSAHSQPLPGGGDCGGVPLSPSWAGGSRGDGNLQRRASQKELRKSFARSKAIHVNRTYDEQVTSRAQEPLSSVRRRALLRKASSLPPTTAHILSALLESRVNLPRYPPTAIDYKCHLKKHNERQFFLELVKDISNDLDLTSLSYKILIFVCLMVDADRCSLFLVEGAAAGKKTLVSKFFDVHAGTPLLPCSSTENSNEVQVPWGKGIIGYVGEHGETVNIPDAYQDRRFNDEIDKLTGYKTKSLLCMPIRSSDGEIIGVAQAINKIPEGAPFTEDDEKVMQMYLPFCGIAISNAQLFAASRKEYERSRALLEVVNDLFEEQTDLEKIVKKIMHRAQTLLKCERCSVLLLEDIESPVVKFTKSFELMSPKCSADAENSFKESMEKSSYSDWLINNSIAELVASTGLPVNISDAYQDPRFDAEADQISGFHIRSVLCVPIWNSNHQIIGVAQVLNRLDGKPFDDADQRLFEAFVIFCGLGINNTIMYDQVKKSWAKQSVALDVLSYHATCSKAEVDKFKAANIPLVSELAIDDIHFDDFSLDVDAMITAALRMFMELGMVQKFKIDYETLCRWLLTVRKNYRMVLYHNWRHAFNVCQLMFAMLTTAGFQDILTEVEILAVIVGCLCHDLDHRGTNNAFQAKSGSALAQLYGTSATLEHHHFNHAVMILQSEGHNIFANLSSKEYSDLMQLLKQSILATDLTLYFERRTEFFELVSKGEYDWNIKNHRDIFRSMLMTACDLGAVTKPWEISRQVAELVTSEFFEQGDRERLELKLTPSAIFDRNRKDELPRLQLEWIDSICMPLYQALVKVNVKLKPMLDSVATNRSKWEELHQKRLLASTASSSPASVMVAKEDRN

As usually defined, the IC50 is the concentration needed to halve the response being measured. As to `COc1cccc([C@@H]2c3[nH]c4ccccc4c3C[C@@H]3C(=O)N([C@@H]4CCN(Cc5ccccc5)C4)CC(=O)N23)c1` (stereo in doubt; form 1) [listing 1 of 2 here], the IC50 is 44 nM in test [1] and 28.6 nM in test [2].
As to `COc1ccc([C@@H]2c3[nH]c4ccccc4c3C[C@@H]3C(=O)N([C@@H]4CCN(Cc5ccccc5)C4)CC(=O)N23)cc1C`, the IC50 came out at 71 nM in test [1] and 132 nM in test [2]. Besides, the Selectivity ratio in test [3] is 0.5.
On the same counts, the results for `COc1ccc([C@@H]2c3[nH]c4ccccc4c3C[C@@H]3C(=O)N([C@@H]4CCN(Cc5ccccc5)C4)CC(=O)N23)cc1` are 6.7 nM, 2.7 nM and 2.5.
As to `COCCCN1CC[C@@H](N2CC(=O)N3[C@H](c4ccc5c(c4)OCO5)c4[nH]c5ccccc5c4C[C@@H]3C2=O)C1`, the IC50 stood at 22 nM in test [1], 1340 nM against Phosphodiesterase 6 and 7.1 nM in test [2]. Further, the Selectivity ratio in test [4] was 3; in test [5], 188.
For `O=C1[C@H]2Cc3c([nH]c4ccccc34)[C@@H](c3ccc(O)nc3)N2C(=O)CN1[C@@H]1CCN(Cc2ccccc2)C1`, the IC50 is 39 nM in test [1] and 127 nM in test [2]. Moreover, the Selectivity ratio in test [3] worked out at 0.3.
For the molecule `O=C1[C@H]2Cc3c([nH]c4ccccc34)[C@@H](c3ccc4c(c3)OCO4)N2C(=O)CN1[C@@H]1CCN(CCC2CC2)C1`, the half-maximal inhibitory concentration (IC50) in test [1] worked out at 43 nM; on Phosphodiesterase 6, 2660 nM; in test [2] it was 15.7 nM. Moreover, the values for the Selectivity ratio in test [4] and in test [5] were 2.7 and 169, respectively.
Consider `O=C1[C@H]2Cc3c([nH]c4ccccc34)[C@@H](c3ccc4c(c3)OCO4)N2C(=O)CN1[C@H]1CCN(Cc2ccccc2)C1`, for which, in test [1], the IC50 is 85 nM.
Turning to `O=C1[C@H]2Cc3c([nH]c4ccccc34)[C@@H](c3ccc4c(c3)OCO4)N2C(=O)CN1C1CCN(Cc2ccccc2)CC1`, the results for the IC50 (on Phosphodiesterase 6; in test [2]) were 1619 nM and 26 nM, respectively.
Regarding `O=C1[C@H]2Cc3c([nH]c4ccccc34)[C@@H](c3ccc4c(c3)OCO4)N2C(=O)CN1[C@@H]1CCN(Cc2ccccc2)C1`, the figures for the IC50 (in test [1]; on Phosphodiesterase 6) were 5.5 nM and 249 nM, respectively.
Turning to `CCNC(=O)CCN1CC[C@@H](N2CC(=O)N3[C@H](c4ccc5c(c4)OCO5)c4[nH]c5ccccc5c4C[C@@H]3C2=O)C1`, the IC50 was 4.3 nM in test [1], 620 nM on Phosphodiesterase 6 and 3.6 nM in test [2]. Besides, the Selectivity ratio is 1.2 in test [4] and 172 in test [5].
For the molecule `CN(C)CCN1CC(=O)N2[C@H](c3ccc4c(c3)OCO4)c3[nH]c4ccccc4c3C[C@@H]2C1=O`, the IC50 turned out to be 53 nM in test [1], 8224 nM against Phosphodiesterase 6 and 134 nM in test [2].
In the case of `COc1ccc([C@@H]2c3[nH]c4ccccc4c3C[C@@H]3C(=O)N([C@@H]4CCN(Cc5ccccc5)C4)CC(=O)N23)cc1OC`, the figures for the IC50 in test [1] and in test [2] were 1000 nM and > 1000 nM, respectively.
As for `O=C1[C@H]2Cc3c([nH]c4ccccc34)[C@@H](c3ccc4c(c3)OCO4)N2C(=O)CN1CCN1CCOCC1`, the IC50 was determined as 2966 nM against Phosphodiesterase 6 and 56 nM in test [2].
As to `COc1cccc([C@@H]2c3[nH]c4ccccc4c3C[C@@H]3C(=O)N([C@@H]4CCN(Cc5ccccc5)C4)CC(=O)N23)c1` (stereo in doubt; form 1) [listing 2 of 2 here], the Selectivity ratio in test [3] stood at 1.5.
For `COc1cccc([C@@H]2c3[nH]c4ccccc4c3C[C@@H]3C(=O)N([C@@H]4CCN(Cc5ccccc5)C4)CC(=O)N23)c1` (stereo in doubt; form 2) [listing 1 of 2 here], the IC50 in test [1] stood at 11.8 nM; in test [2] it was 15.6 nM.
Consider `Cn1ccnc1CCN1CC[C@@H](N2CC(=O)N3[C@H](c4ccc5c(c4)OCO5)c4[nH]c5ccccc5c4C[C@@H]3C2=O)C1` (stereo in doubt; form 2) [listing 1 of 2 here], for which the IC50 in test [1] turned out to be 1.4 nM; against Phosphodiesterase 6, 125 nM; in test [2] it was 0.7 nM.
`CN(C)CC(=O)CN1CC[C@@H](N2CC(=O)N3[C@H](c4ccc5c(c4)OCO5)c4[nH]c5ccccc5c4C[C@@H]3C2=O)C1`: the IC50 in test [1] is 48 nM; in test [2], 19.8 nM. Besides, in test [4], the Selectivity ratio was found to be 2.4.
Regarding `O=C(CCN1CC[C@@H](N2CC(=O)N3[C@H](c4ccc5c(c4)OCO5)c4[nH]c5ccccc5c4C[C@@H]3C2=O)C1)N1CCC1`, the IC50 came out at 4.7 nM in test [1], 846 nM at Phosphodiesterase 6 and 4 nM in test [2]. Further, the Selectivity ratio amounted to 1.2 in test [4] and 211 in test [5].
On to `CN(C)C(=O)CCN1CC[C@@H](N2CC(=O)N3[C@H](c4ccc5c(c4)OCO5)c4[nH]c5ccccc5c4C[C@@H]3C2=O)C1`, for which the IC50 in test [1] was 4.7 nM; against Phosphodiesterase 6, 807 nM; in test [2], 2.5 nM. The Selectivity ratio in test [4] came out at 1.9; in test [5] it was 316.
For `CCCN1CC[C@@H](N2CC(=O)N3[C@H](c4ccc5c(c4)OCO5)c4[nH]c5ccccc5c4C[C@@H]3C2=O)C1`, the values for the IC50 (on Phosphodiesterase 6; in test [2]) were > 10000 nM and 57 nM, respectively. Further, in test [5], the Selectivity ratio is > 175.
Turning to `COc1cccc([C@@H]2c3[nH]c4ccccc4c3C[C@@H]3C(=O)N([C@@H]4CCN(Cc5ccccc5)C4)CC(=O)N23)c1` (stereo in doubt; form 2) [listing 2 of 2 here], in test [3], the Selectivity ratio is 0.8.
Turning to `O=C1[C@H]2Cc3c([nH]c4ccccc34)[C@@H](c3ccc4c(c3)OCO4)N2C(=O)CN1[C@@H]1CCN(CCc2cnccn2)C1`, the values for the half-maximal inhibitory concentration (IC50) (in test [1]; on Phosphodiesterase 6; in test [2]) were 4.2 nM, 358 nM and 2 nM, respectively. For the same molecule, the figures for the Selectivity ratio in test [4] and in test [5] were 2.1 and 181, respectively.
On the same counts, the results for `O=C1[C@H]2Cc3c([nH]c4ccccc34)[C@@H](c3ccc4c(c3)OCO4)N2C(=O)CN1[C@@H]1CCN(CCc2ncc[nH]2)C1` are 3.5 nM, 357 nM, 1.2 nM, 2.9 and 300.
For `NC(=O)CCN1CC[C@@H](N2CC(=O)N3[C@H](c4ccc5c(c4)OCO5)c4[nH]c5ccccc5c4C[C@@H]3C2=O)C1`, in that order: 48 nM, 1601 nM, 8.4 nM, 5.7 and 189.
On to `Cn1ccnc1CCN1CC[C@@H](N2CC(=O)N3[C@H](c4ccc5c(c4)OCO5)c4[nH]c5ccccc5c4C[C@@H]3C2=O)C1` (stereo in doubt; form 2) [listing 2 of 2 here], for which the Selectivity ratio in test [4] turned out to be 2; in test [5], 173.
In the case of `O=C1[C@H]2Cc3c([nH]c4ccccc34)[C@@H](c3ccc4c(c3)OCO4)N2C(=O)CN1[C@@H]1CCN(CCc2ccccn2)C1`, the IC50 came out at 2.01 nM in test [1], 226 nM against Phosphodiesterase 6 and 1.5 nM in test [2]. Further, the Selectivity ratio in test [4] was 1.4; in test [5] it was 153.
With `Cn1ccnc1CCN1CC[C@@H](N2CC(=O)N3[C@H](c4ccc5c(c4)OCO5)c4[nH]c5ccccc5c4C[C@@H]3C2=O)C1` (stereo in doubt; form 1) [listing 1 of 2 here], the figures for the IC50 (in test [1]; at Phosphodiesterase 6; in test [2]) were 2.2 nM, 494 nM and 0.8 nM, respectively.
With `C=CCCN1CC[C@@H](N2CC(=O)N3[C@H](c4ccc5c(c4)OCO5)c4[nH]c5ccccc5c4C[C@@H]3C2=O)C1`, inhibition in test [2] was half-maximal at 4 nM (IC50). Moreover, in test [4], the Selectivity ratio was found to be 3.
For the molecule `O=C1[C@H]2Cc3c([nH]c4ccccc34)[C@@H](c3ccc4c(c3)OCO4)N2C(=O)CN1[C@@H]1CCN(CCc2cccnc2)C1`, the IC50 in test [1] stood at 2.4 nM; against Phosphodiesterase 6, 271 nM; in test [2], 1.9 nM. For the same molecule, the values for the Selectivity ratio in test [4] and in test [5] were 1.3 and 144, respectively.
Turning to `O=C1[C@H]2Cc3c([nH]c4ccccc34)[C@@H](c3ccc4c(c3)OCO4)N2C(=O)CN1C1CN(Cc2ccccc2)C1`, the figures for the IC50 in test [1] and in test [2] were 950 nM and 164 nM, respectively.
Regarding `Cc1ccc([C@@H]2c3[nH]c4ccccc4c3C[C@@H]3C(=O)N([C@@H]4CCN(Cc5ccccc5)C4)CC(=O)N23)cc1`, the IC50 in test [1] was 6.5 nM; in test [2], 12.8 nM. The Selectivity ratio in test [3] stood at 0.5.
In the case of `Cn1ccnc1CCN1CC[C@@H](N2CC(=O)N3[C@H](c4ccc5c(c4)OCO5)c4[nH]c5ccccc5c4C[C@@H]3C2=O)C1` (stereo in doubt; form 1) [listing 2 of 2 here], the Selectivity ratio worked out at 2.6 in test [4] and 640 in test [5].
Consider `CCCCCN1CC[C@@H](N2CC(=O)N3[C@H](c4ccc5c(c4)OCO5)c4[nH]c5ccccc5c4C[C@@H]3C2=O)C1`, for which the IC50 in test [1] was found to be 31 nM; at Phosphodiesterase 6 it was 1770 nM; in test [2], 13.2 nM. Besides, the Selectivity ratio in test [4] worked out at 2.3; in test [5] it was 134.
